From PubChem
GalR3 antagonist: human GalR3 antagonism; HEK293 GalR3-CNG cAMP membrane potential fluorescence; galR3 body fused to GalR1 C-terminus; O60755; 0.44% of 360,000 active; AID 651719; inhibition, % at 3 µM;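 active means inhibition above the screen-wide average plus 3 SD, cut at about 13% in these data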;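 further: forskolin and galanin both at EC90 stimulate the cells; cAMP rise reported by CNG channel membrane potential dye signal; 0% = forskolin plus galanin with DMSO and 100% = forskolin alone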
Target sequence (O60755 1-299 limits assumed): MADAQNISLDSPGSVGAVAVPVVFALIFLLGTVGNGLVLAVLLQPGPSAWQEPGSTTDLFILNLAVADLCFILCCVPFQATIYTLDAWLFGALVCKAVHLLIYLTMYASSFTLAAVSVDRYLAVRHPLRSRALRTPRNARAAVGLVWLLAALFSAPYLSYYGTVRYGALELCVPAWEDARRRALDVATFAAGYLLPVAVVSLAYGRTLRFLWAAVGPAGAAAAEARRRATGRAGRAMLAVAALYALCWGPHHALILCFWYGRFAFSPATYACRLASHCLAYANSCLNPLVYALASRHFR
NR2E3 ag-1: agonists of human nuclear receptor NR2E3 | 0.12% of 320,000 active | Q9Y5X4 | inhibition of corepressor binding, % at 4.78 µM | GST-NR2E3/biotin-RetCOR TR-FRET, 1536-well;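 active means percent inhibition above the cutoff of mean plus 3 SD of all tested compounds, set per screening campaign, cut at about 20% in these data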;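 further: 0% = DMSO wells and 100% = biotin wells as full block of FRET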
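System: GST-tagged NR2E3 plus biotinylated RetCOR corepressor; Amount: 1.35 nM GST-tagged NR2E3 final; Dosing: single nominal compound dose of 4.8 µM; Schedule: 5 h incubation at 4 °C; Technique: TR-FRET with europium anti-GST and streptavidin-D2, 340 nm excitation; Controls: biotin wells as high control, 0.6% DMSO wells as low control.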
NR2E3 ag-2: agonists of human NR2E3 nuclear receptor; Q9Y5X4; CHO-S Gal4-NCOR/VP16-NR2E3 two-hybrid, luciferase; inhibition of corepressor binding, % at 3.98 µM; 0.35% of 360,000 active; AID 602229;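 active means inhibition above the mean of all tested compounds plus 3 SD, cut at about 70% in these data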;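 further: 0% = DMSO with NR2E3 transfected cells and 100% = cells lacking NR2E3 construct; higher means lower luciferase signal from less NR2E3 corepressor binding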
PG9 Ab binder: binds the HIV-1 gp120 antibody PG9; TR-FRET gp120-PG9 antibody binding; AID 624416; 0.43% of 360,000 active; inhibition, % at 6.7 µM; in the data active means inhibition above about 8.5%
Rev-erbA mod: modulates human Rev-erb alpha binding to DNA; 0.79% of 370,000 active; activity, % at 10 µM; Rev-erbα–FITC-DNA binding, fluorescence polarization, 90 min;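 active means activity above about 14%, limit read from the data; passing the limit was not always enough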;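 further: 0% = DMSO wells with 35 nM protein and 100% = DMSO wells with 750 nM protein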
NR2E3 ag confirm: confirmation of human NR2E3 nuclear receptor agonists; shares compounds with NR2E3 ag-1; cell-free NR2E3 corepressor release, TR-FRET, 5 h; activation (reported as inhibition), % at 3.98 µM; 39% of 360 active; AID 2379; in the data active means activation above about 20%
PPARg-NCOR2 ctr: counter-screen for NR2E3 agonists: human PPARgamma-NCOR2 interaction agonists | shares compounds with NR2E3 ag-1 | TR-FRET PPARg-NCOR2 coregulator interaction, biochemical | inhibition, % at 3.98 µM | 45% of 360 active; in the data active means inhibition above about 20%;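 further: 0% = DMSO vehicle and 100% = wells without protein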
PG9 bind confirm: PG9 antibody binding, confirmed. shares compounds with PG9 Ab binder. TR-FRET PG9 antibody binding, biochemical. inhibition, % at 6.7 µM. 90% of 1,500 active. AID 651571; in the data active means inhibition above about 9%
PGV04 counter: PGV04 control antibody binding, counter-screen; shares compounds with PG9 Ab binder; TR-FRET PGV04 antibody-gp120 binding, biochemical; inhibition, % at 6.7 µM; 95% of 1,500 active; in the data active means inhibition above about 9.5%
PG9 bind DR: PG9 antibody binding, dose response; shares compounds with PG9 Ab binder; TR-FRET PG9 antibody-gp120 binding inhibition; IC50, µM; 95 tested, under 10 active; in the data active means IC50 below about 10 µM
PGV04 binding DR: binds control antibody PGV04 in PG9 counter-screen; shares compounds with PG9 Ab binder; TR-FRET binding to control antibody PGV04; IC50, µM; 20% of 95 active; AID 651937
PG126 binding DR: counter-screen for PG9 binders: binding to control antibody PG126 | shares compounds with PG9 Ab binder | TR-FRET binding to antibody PG126, counterscreen | IC50, µM | 20% of 95 active | AID 651939
The depositor's hits bear a star; i = inactive; · = no result shown. Compounds with a hit are over-represented: about 1.8% of the library has one in this group of screens. Unless noted, no stated cut-off is given here; in the data, active means IC50 below about 9 µM; inactive means the rest.

SMILES	GalR3 antagonist	NR2E3 ag-1	NR2E3 ag-2	PG9 Ab binder	Rev-erbA mod	NR2E3 ag confirm	PPARg-NCOR2 ctr	PG9 bind confirm	PGV04 counter	others
O=C(O)c1cc(-c2ccco2)nc2ccc(Br)cc12	-11	34*	-22	25*	-6	26*	29*	45*	58*
Cc1nc(C)c(-c2csc(Nc3ccccn3)n2)s1	-7	-2	-157	0	-1	·	·	·	·
Cc1cc(C#N)cc(C)c1Oc1nc(Nc2ccc(C#N)cc2)nc(N)c1Br	·	·	·	·	2	·	·	·	·
Cc1nnsc1C(=O)NC1CCCc2c1cnn2-c1cc(F)cc(F)c1 (centres undefined)	-3	-1	4	-2	-3	·	·	·	·
Cc1ccc(-c2nn(-c3ccccc3)cc2C=C2C(=O)CC(C)(C)CC2=O)cc1	-4	-3	-63	0	-3	·	·	·	·
CC(C)(CO)C(O)C(=O)NCCC(=O)NCCSSCCNC(=O)CCNC(=O)C(O)C(C)(C)CO (centres undefined)	·	·	·	·	-2	·	·	·	·
N#CC(=C=[N-])C1=C(C#N)C(c2ccccc2F)C([n+]2ccccc2)C(O)(C2CC2)N1 (centres undefined)	-5	29*	-14	9.1*	-3	-7	3	16*	24*
CNC[C@H](O)[C@@H](O)[C@H](O)[C@H](O)CO	·	·	·	·	-5	·	·	·	·
Cc1nn(CCc2nn[nH]n2)c2nc(-c3ccc(Br)cc3)cc(C(F)(F)F)c12	-2	25*	4	19*	1	37*	33*	27*	37*
CCC1(C)Cc2ccccc2-c2[nH]c(=S)[nH]c(=O)c21 (centres undefined)	-8	31*	12	32*	-1	20*	17	6	8
CCOc1ccc(C2NC(=O)Cc3cc(OC)c(OC)cc32)cc1 (centres undefined)	-13	0	12	-1	2	·	·	·	·
N#CCC[C@H]1CC[C@]2(CCCN(C(=O)c3ccc4ccccc4n3)C2)O1	·	·	·	·	11	·	·	·	·
CN(C)CCN1C(=O)C(O)=C(C(=O)c2cc3ccccc3o2)C1c1cccc(Br)c1 (centres undefined)	-3	36*	-3	31*	6	36*	34*	38*	47*
N[C@@H](CCC(=O)N[C@@H](CS)C(=O)NCC(=O)O)C(=O)O	·	·	·	·	-7	·	·	·	·
Cc1ccc(-n2c(=S)[nH]c3c(oc4ccccc43)c2=O)cc1	-1	20*	-41	18*	1	43*	34*	17*	7	PG9 bind DR=>67;PGV04 binding DR=>67;PG126 binding DR=>67
O=C(O)CCC(=O)N1CCN(c2nc(-c3ccccc3Cl)c3cc(Br)ccc3n2)CC1	3	24*	-12	11*	-2	15	16	16*	23*
O=C(C1=C(O)C(=O)N(CCN2CCOCC2)C1c1ccc(F)cc1)c1cc2ccccc2o1 (centres undefined)	1	27*	-3	11*	2	31*	32*	17*	22*
N#CCCSc1ncnc2c1oc1ccccc12	2	21*	-12	20*	2	-2	6	46*	57*
N#Cc1c(-c2ccco2)nc(SCC(=O)Nc2cccc(Cl)c2)[nH]c1=O	-13	26*	-27	15*	-3	7	22*	28*	32*
COc1ccc2nc(NC(=O)CSc3nc4ccccc4o3)sc2c1	-4	20*	14	21*	18	9	16	27*	45*
COC(=O)c1cc2n3ccccc3c(C)c(-c3ccccc3)c-2c1C(=O)OC	-3	59*	-13	21*	3	63*	63*	29*	39*
O=C1c2ccccc2C(=O)c2[nH]cnc21	-11	·	-5	2	0	·	·	·	·
O=C(O)c1cc2ccccc2c2cc(Br)ccc12	-9	23*	-11	23*	0	19	56*	28*	36*
CCOc1cccc(C2C(C(=O)c3ccc(C)o3)=C(O)C(=O)N2CCCn2ccnc2)c1 (centres undefined)	-3	24*	-9	9.1*	0	29*	28*	15*	19*
Cc1ccc(C2C(C(=O)c3cc4ccccc4o3)=C(O)C(=O)N2c2cc(C)on2)cc1 (centres undefined)	-1	23*	27	18*	5	28*	35*	29*	38*
SMILES	GalR3 antagonist	NR2E3 ag-1	NR2E3 ag-2	PG9 Ab binder	Rev-erbA mod	NR2E3 ag confirm	PPARg-NCOR2 ctr	PG9 bind confirm	PGV04 counter	others
CN1CCN(NC(=O)c2cc(-c3ccc(Br)s3)nc3ccccc23)CC1	-10	26*	-9	19*	-1	16	20*	39*	68*
COc1cccc(C2/C(=C(/O)c3ccc4c(c3)OCO4)C(=O)C(=O)N2CCN2CCOCC2)c1 (centres undefined)	1	30*	-11	21*	-1	29*	27*	31*	37*
O=c1c2oc3ccccc3c2[nH]c(=S)n1-c1ccccc1	-4	50*	-6	17*	8	45*	45*	14*	13*	PG9 bind DR=i;PGV04 binding DR=i;PG126 binding DR=i
CC(=O)Nc1ccc(NC(=O)C2CC(=O)N(c3cccc(Cl)c3)C2)cc1 (centres undefined)	-6	2	11	-2	-2	·	·	·	·
Cc1ccc2c(c1)C1CS(=O)(=O)N(CC(C)C)C(=O)N1C2 (centres undefined)	·	·	·	·	-10	·	·	·	·
COCCCN1C(=O)C(O)=C(C(=O)c2ccc(C)o2)C1c1cccc(Br)c1 (centres undefined)	1	45*	-32	19*	1	20*	20*	20*	26*
COC(=O)C1=C(C)NC(=O)CC1c1cccc(Cl)c1Cl (centres undefined)	-3	2	-9	-1	-2	·	·	·	·
CC(=O)c1ccc(-n2c(-c3cc(-c4ccsc4)n[nH]3)n[nH]c2=S)cc1	-5	-6	3	2	-11	·	·	·	·
Cc1nc(NC(=O)c2ccccc2)sc1Cc1ccc2c(c1)OCO2	-4	2	-156	-2	3	·	·	·	·
